Experimental data as given in ChEMBL document CHEMBL1158500, “Synthesis and biological evaluation of new potential inhibitors of N-acylethanolamine hydrolyzing acid amidase” (Bioorg Med Chem Lett, 2010).
Active and inactive are the calls of the source. The calls are words filed in the database; no cut-off is given here.

Tests used:
[1] = target: T1, N-acylethanolamine-hydrolyzing acid amidase (Homo sapiens, UniProt Q02083); test: Inhibition of NAAA
T1 sequence (Q02083 whole entry): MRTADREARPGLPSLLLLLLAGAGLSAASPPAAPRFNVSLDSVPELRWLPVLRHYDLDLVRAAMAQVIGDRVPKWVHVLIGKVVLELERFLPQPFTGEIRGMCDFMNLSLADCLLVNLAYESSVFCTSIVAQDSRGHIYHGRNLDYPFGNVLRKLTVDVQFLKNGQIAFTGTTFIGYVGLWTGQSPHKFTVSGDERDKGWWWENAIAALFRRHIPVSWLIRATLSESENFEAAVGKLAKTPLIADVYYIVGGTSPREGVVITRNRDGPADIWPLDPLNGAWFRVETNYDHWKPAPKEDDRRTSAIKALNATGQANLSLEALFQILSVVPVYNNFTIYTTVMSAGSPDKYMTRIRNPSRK

[2] = target: T2, N-acylethanolamine-hydrolyzing acid amidase (Homo sapiens) (UniProt Q02083); test: Inhibition of human recombinant NAAA expressed in human HEK293 cells assessed as conversion of [1,2-14C]palmitoylethanolamine to [1,2-14C]ethanolamine at 50 uM by liquid scintillation counting; assay type: cell-based
T2 sequence (whole entry): T1 sequence (Q02083 whole entry)

[3] = target: T3, Fatty-acid amide hydrolase 1 (Homo sapiens) (UniProt O00519); test: Inhibition of FAAH in human intact HEK293 assessed as anandamide level by LC-APCI-MS analysis; assay type: cell-based
T3 sequence (whole entry): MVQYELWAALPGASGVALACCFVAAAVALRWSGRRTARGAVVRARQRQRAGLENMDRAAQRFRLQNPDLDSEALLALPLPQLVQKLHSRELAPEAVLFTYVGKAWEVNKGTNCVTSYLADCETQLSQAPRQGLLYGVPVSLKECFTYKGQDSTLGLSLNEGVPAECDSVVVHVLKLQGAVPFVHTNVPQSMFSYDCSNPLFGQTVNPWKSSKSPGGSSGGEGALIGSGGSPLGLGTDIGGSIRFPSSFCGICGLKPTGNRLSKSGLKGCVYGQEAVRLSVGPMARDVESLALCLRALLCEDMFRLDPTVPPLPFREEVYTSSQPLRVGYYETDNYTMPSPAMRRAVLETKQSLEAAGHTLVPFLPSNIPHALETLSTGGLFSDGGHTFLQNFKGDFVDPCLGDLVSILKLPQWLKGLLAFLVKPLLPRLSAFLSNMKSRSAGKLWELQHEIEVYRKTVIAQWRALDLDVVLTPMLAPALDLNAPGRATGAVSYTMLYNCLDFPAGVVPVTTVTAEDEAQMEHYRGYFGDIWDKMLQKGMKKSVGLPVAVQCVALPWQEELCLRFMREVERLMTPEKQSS
How it was run: (§1)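 Intact HEK-NAAA cells (HEK-293 stably overexpressing human NAAA) were treated. Cellular PEA, AEA, OEA and 2-arachidonoylglycerol were quantified by isotope-dilution liquid chromatography–mass spectrometry and expressed as pmol/mg lipid.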

[4] = target: Cannabinoid receptor 1 (Homo sapiens) (UniProt P21554); test: Displacement of [3H]CP-55940 from human recombinant CB1 receptor expressed in HEK293 cells up to 50 uM after 90 mins; assay type: cell-based
[5] = target: T3, Fatty-acid amide hydrolase 1 (Homo sapiens); test: Inhibition of FAAH up to 50 uM
[6] = target: T2, N-acylethanolamine-hydrolyzing acid amidase (Homo sapiens); test: Competitive inhibition of human recombinant NAAA expressed in human HEK293 cells assessed as conversion of [1,2-14C]palmitoylethanolamine to [1,2-14C]ethanolamine by Lineweaver-Burke plot analysis; assay type: cell-based
[7] = target: Cannabinoid receptor 2 (Homo sapiens) (UniProt P34972); test: Displacement of [3H]CP-55940 from human recombinant CB2 receptor expressed in HEK293 cells up to 50 uM after 90 mins; assay type: cell-based
[8] = target: T2, N-acylethanolamine-hydrolyzing acid amidase (Homo sapiens); test: Inhibition of NAAH in human intact HEK293 assessed as N-palmitoylethanolamine level by LC-APCI-MS analysis; assay type: cell-based; how it was run: as §1
[9] = target: Peroxisome proliferator-activated receptor (Homo sapiens) (UniProt P37231+Q07869+Q03181); test: Inhibition of PPAR in intact human HEK293 cells assessed as N-oleoylethanolamine level by LC-APCI-MS analysis; assay type: cell-based; how it was run: as §1
[10] = target: Transient receptor potential cation channel subfamily V member 1 (Homo sapiens) (UniProt Q8NER1); test: Inhibition of human TRPV1 expressed in HEK293 cells up to 50 uM; assay type: cell-based
[11] = target: Cannabinoid receptor 1 (Homo sapiens) (UniProt P21554); test: Inhibition of CB1 receptor in intact human HEK293 cells assessed as 2-arachidonoylglycerol level by LC-APCI-MS analysis; assay type: cell-based; how it was run: as §1
[12] = target: T1, N-acylethanolamine-hydrolyzing acid amidase; test: Inhibition of human recombinant NAAA expressed in human HEK293 cells assessed as conversion of [1,2-14C]palmitoylethanolamine to [1,2-14C]ethanolamine by liquid scintillation counting

SMILES	inhibition [2]	also measured
CCCCCCCCCCCCCCCNC(=O)c1ccccc1	–	IC50 [1]: 8.3 µM
CCCCCCCCCCCCCCCC(=O)OC1CCC1	41%	–
CCCCCCCCCCCCCCCC(=O)NCCc1cc(OC)cc(OC)c1	inactive	–
CCCCCCCCCCCCCCCC(=O)NN1CCN(c2cc(C)ccc2C)CC1	inactive	–
CCCCCCCCCCCCCCCC(=O)OC1CCCC1 [CYCLOPENTYL PALMITATE]	85%	Activity [3]: inactive; Activity [4]: inactive; Activity [5]: inactive; Activity [6]: Active; Activity [7]: inactive; Activity [8]: Active; Activity [9]: inactive; Activity [10]: inactive; Activity [11]: inactive; IC50 [12]: 10 µM
CCCCCCCCCCCCCCCC(=O)NCCc1ccc(OC)cc1	inactive	–
CCCCCCCCCCCCCCCCOC(=O)Nc1ccc(OC)cc1	inactive	–
CCCCCCCCCCCCCCCCOC(=O)c1ccc([N+](=O)[O-])cc1	26%	–
CCCCCCCCCCCCCCCCNC(=O)c1ccc(OC)cc1	inactive	–
CCCCCCCCCCCCCCCC(=O)Oc1ccc(OC)cc1	inactive	–
CCCCCCCCCCCCCCC(=O)OC1CCC1	29%	–
CCCCCCCCCCCCCCCC(=O)Nc1ccc([N+](=O)[O-])cc1	15%	–
CCCCCCCCCCCCCCCCOC(=O)NC1CCCCC1	inactive	–
CCCCCCCCCCCCCCCCOC(=O)c1ccc(OC)cc1	inactive	–
CCCCCCCCCCCCCCCCNC(=O)C1CCCC1	8%	–
CCCCCCCCCCCCCCCCNC(=O)c1ccc([N+](=O)[O-])cc1	4%	–

SMILES	inhibition [2]	also measured
CCCCCCCCCCCCCCCCC(=O)OC1CCCCC1	inactive	–
CCCCCCCCCCCCCCCCOC(=O)CC [HEXADECYLPROPIONATE]	–	IC50 [1]: 54 µM
CCCCCCCCCCCCCCCCOC(=O)C1CCCC1	17%	–
CCCCCCCCCCCCCCCC(=O)NN1CCN(c2ccc(F)cc2)CC1	inactive	–
CCCCCCCCCCCCCCCC(=O)NN1CCN(c2ccc(C)c(C)c2)CC1	inactive	–
CCCCCCCCCCCCCCCCC(=O)OC1CCCC1	inactive	–
CCCCCCCCCCCCCCCNC(=O)C1CCCCC1 [CYCLOHEXANECARBOXYLIC ACID PENTADECYLAMIDE]	–	IC50 [12]: 17 µM
CCCCCCCCCCCCCCCNC(=O)CCO	–	IC50 [1]: 32 µM
CCCCCCCCCCCCCCCCC(=O)OC1CCC1	inactive	–
CCCCCCCCCCCCCCCC(=O)NC1CCN(Cc2ccccc2)CC1	inactive	–
CCCCCCCCCCCCCCC(=O)OC1CCCCC1	28%	–
CCCCCCCCCCCCCCC(=O)OC1CCCC1	25%	–
CCCCCCCCCCCCCCCC(=O)Nc1ccc(OC)cc1	inactive	–
CCCCCCCCCCCCCCCC(=O)NN1CCN(c2ccc(Cl)cc2)CC1	inactive	–
CCCCCCCCCCCCCCCC(=O)OC1CCCCC1	18%	–
